ChEMBL document CHEMBL1149769, “Synthesis and antimicrobial activity of some novel derivatives of benzofuran: part 2. The synthesis and antimicrobial activity of some novel 1-(1-benzofuran-2-yl)-2-mesitylethanone derivatives” (2008)
≈ marks a conversion by molar mass, not a printed value.

Experiments:
Assay type in all cases: functional
Candida albicans = assay: Antimicrobial activity against Candida albicans ATCC 10231
How it was run: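 Yeast was subcultured on Sabouraud dextrose agar for 24 h at 35 °C. It was then tested by NCCLS M27-A broth microdilution in RPMI 1640 buffered with MOPS, pH 7.0. DMSO solutions were diluted twofold from 1024 […]. Final inoculum was 0.5×10^3–2.5×10^3 CFU/mL, read after 48 h at 35 °C. MIC was the lowest concentration visibly inhibiting growth.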

Staphylococcus aureus = assay: Antimicrobial activity against Staphylococcus aureus ATCC 6538
How it was run: (§1)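 Bacteria were subcultured on blood agar for 24 h at 37 °C, then tested by broth microdilution in cation-adjusted Mueller-Hinton broth. Compounds were in DMSO and given as twofold serial dilutions from 1024 down to 1, with a final inoculum of 10^5 CFU/mL. Plates were incubated 48 h at 35 °C. MIC was the lowest concentration preventing visible growth. Growth control was drug-free inoculated broth.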

Escherichia coli = assay: Antimicrobial activity against Escherichia coli ATCC 25922; how it was run: as §1

| SMILES | MIC (Candida albicans) [µg/mL] | MIC (Staphylococcus aureus) [µg/mL] | MIC (Escherichia coli) [µg/mL] |
| --- | --- | --- | --- |
| Cc1cc(C)c(C/C(=N\OC(=O)c2ccccc2)c2cc3ccccc3o2)c(C)c1 | 64 (≈ 161 µM) | 4 (≈ 10.1 µM) | 32 (≈ 80.5 µM) |
| Cc1cc(C)c(C/C(=N/OCC(=O)NN)c2cc3ccccc3o2)c(C)c1 | 32 (≈ 87.6 µM) | 256 (≈ 701 µM) | 64 (≈ 175 µM) |
| Cc1cc(C)c(CC(=O)CSC#N)c(C)c1 | 32 (≈ 137 µM) | 256 (≈ 1100 µM) | 256 (≈ 1100 µM) |
| Cc1cc(C)c(C/C(=N/O)c2cc3ccccc3o2)c(C)c1 | 128 (≈ 436 µM) | 128 (≈ 436 µM) | 128 (≈ 436 µM) |
| Cc1cc(C)c(CC(O)c2cc3ccccc3o2)c(C)c1 (stereo unspecified) | 64 (≈ 228 µM) | 128 (≈ 457 µM) | 128 (≈ 457 µM) |
| Cc1cc(C)c(C/C(=N/NC(N)=O)c2cc3ccccc3o2)c(C)c1 | 64 (≈ 191 µM) | 128 (≈ 382 µM) | 64 (≈ 191 µM) |
| CO/N=C(\Cc1c(C)cc(C)cc1C)c1cc2ccccc2o1 | 64 (≈ 208 µM) | 256 (≈ 833 µM) | 128 (≈ 416 µM) |
| Cc1cc(C)c(CC(O)CCl)c(C)c1 (stereo unspecified) | 32 (≈ 150 µM) | 128 (≈ 602 µM) | 64 (≈ 301 µM) |
| Cc1cc(C)c(CC(=O)CCl)c(C)c1 | 16 (≈ 75.9 µM) | 16 (≈ 75.9 µM) | 64 (≈ 304 µM) |
| CCOC(=O)CO/N=C(\Cc1c(C)cc(C)cc1C)c1cc2ccccc2o1 | 256 (≈ 675 µM) | 256 (≈ 675 µM) | 256 (≈ 675 µM) |
| Cc1cc(C)c(C/C(=N\OC(=O)Cc2ccccc2)c2cc3ccccc3o2)c(C)c1 | 128 (≈ 311 µM) | 256 (≈ 622 µM) | 128 (≈ 311 µM) |
| OC(Cn1cncn1)(Cn1cncn1)c1ccc(F)cc1F [FLUCONAZOLE] | 0.25 (≈ 0.816 µM) |  |  |
| C[C@@H](O)[C@H]1C(=O)N2C(C(=O)O)=C(S[C@@H]3CN[C@H](C(=O)N(C)C)C3)[C@H](C)[C@H]12 [MEROPENEM] |  | 1 (≈ 2.61 µM) | 0.125 (≈ 0.326 µM) |
